Substitutions are numbered along the chain they refer to. Calls of active or inactive are those of the source. No cut-off for these calls is given here.
Tests used:
[1] = molecular target: T1, Muscarinic acetylcholine receptor M1 (Homo sapiens) (UniProt P11229); assay: Positive allosteric modulation at human muscarinic M1 receptor expressing CHO cells assessed as potentiation of acetylcholine-induced calcium mobilization by FLIPR assay; assay type: functional, cell-based
T1 sequence (whole entry): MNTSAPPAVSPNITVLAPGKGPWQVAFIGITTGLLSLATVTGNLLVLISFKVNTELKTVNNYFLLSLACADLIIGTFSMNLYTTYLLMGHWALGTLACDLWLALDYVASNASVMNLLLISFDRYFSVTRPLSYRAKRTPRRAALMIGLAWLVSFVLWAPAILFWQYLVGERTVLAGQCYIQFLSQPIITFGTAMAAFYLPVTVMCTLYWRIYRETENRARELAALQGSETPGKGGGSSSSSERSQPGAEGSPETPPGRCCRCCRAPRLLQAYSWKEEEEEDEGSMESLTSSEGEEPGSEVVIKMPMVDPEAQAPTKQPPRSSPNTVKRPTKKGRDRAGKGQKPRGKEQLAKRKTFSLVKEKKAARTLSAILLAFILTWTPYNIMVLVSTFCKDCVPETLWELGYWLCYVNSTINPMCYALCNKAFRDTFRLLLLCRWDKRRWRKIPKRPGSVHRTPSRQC
In short: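 CHO cells expressing human M1 receptor. Inflection point determined in the presence of an EC20 concentration of acetylcholine. Mean of at least two experiments; interassay variability ±30%.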

[2] = Ratio of drug uptake in CSF to fraction unbound in plasma in rat; assay type: ADME, cell-free
In short: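 Sprague-Dawley rats, oral 10 mg/kg in 0.5% methocel. CSF level divided by unbound plasma level, with unbound plasma derived using rat plasma protein binding values.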

Plasma [3] = assay: Plasma concentration in Sprague-Dawley rat at 10 mg/kg, po; assay type: ADME, organism-based; set-up: dose 10 mg/kg, route oral; conditions: in vivo
In short: (§1)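 Sprague-Dawley rats dosed orally at 10 mg/kg in 0.5% methocel. Drug levels measured by bioanalysis of plasma, brain and CSF; brain/plasma ratio derived from these. Interanimal variability under 20%.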

Brain = assay: Drug uptake in Sprague-Dawley rat brain at 10 mg/kg, po; assay type: ADME, organism-based; set-up: dose 10 mg/kg, route oral; conditions: in vivo, read-out: Drug uptake; in short: as §1
[4] = Drug uptake in Sprague-Dawley rat CSF at 10 mg/kg, po; assay type: ADME, organism-based, Cerebrospinal fluid; set-up: dose 10 mg/kg, route oral; conditions: in vivo, read-out: Drug uptake; in short: as §1
[5] = molecular target: Voltage-gated inwardly rectifying potassium channel KCNH2 (Homo sapiens, UniProt Q12809); assay: Binding affinity to human ERG at <1 uM
[6] = Ratio of drug uptake in brain to plasma in Sprague-Dawley rat at 10 mg/kg, po; assay type: ADME, organism-based; set-up: dose 10 mg/kg, route oral; conditions: read-out: BPR; in short: as §1
[7] = Plasma protein binding in human; assay type: ADME, cell-free; conditions: read-out: PPB (converted)
[8] = Plasma protein binding in rat; assay type: ADME, cell-free; conditions: read-out: PPB (converted)
[9] = Distribution coefficient, log D of the compound; assay type: physicochemical; conditions: octanol/water
[10] = molecular target: T1, Muscarinic acetylcholine receptor M1 (Homo sapiens); assay: Positive allosteric modulation at human muscarinic M1 receptor expressing CHO cells assessed as potentiation of acetylcholine-induced calcium mobilization at 0.1 to 1 uM by FLIPR assay; assay type: functional, cell-based
In short: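 Human M1-expressing CHO cells; calcium mobilization read-out. Acetylcholine dose–response curves run with modulator at rising concentrations from 0.1 to 1 μM; fold potentiation taken from the leftward shift of the curve.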

Plasma [11] = assay: Plasma concentration in B6SJL mouse at 30 mg/kg; assay type: ADME, organism-based; set-up: dose 30 mg/kg; conditions: in vivo
In short: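 Plasma drug levels in B6SJL mice measured after 30 mpk dosing in the contextual fear conditioning study.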

Mus musculus [12] = assay: Antiamnesic activity against in contextual fear conditioning B6SJL mouse modle assessed as reversal of scopolamine-induced episodic memory deficit in at 3 mg/kg; assay type: functional, organism-based; set-up: dose 3 mg/kg
In short: (§2)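 Contextual fear conditioning model of episodic memory in B6SJL mice; scopolamine-induced deficit; test agents given at 3, 10 and 30 mpk; read-out is reversal of the scopolamine deficit.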

Mus musculus [13] = assay: Antiamnesic activity against in contextual fear conditioning B6SJL mouse modle assessed as reversal of scopolamine-induced episodic memory deficit in at 30 mg/kg; assay type: functional, organism-based; set-up: dose 30 mg/kg; in short: as §2
Mus musculus [14] = assay: Antiamnesic activity against in contextual fear conditioning B6SJL mouse modle assessed as reversal of scopolamine-induced episodic memory deficit in at 10 mg/kg; assay type: functional, organism-based; set-up: dose 10 mg/kg; in short: as §2
[15] = Ratio of drug uptake in CSF to fraction unbound in plasma in wild type CF-1 mouse after 30 mins; assay type: ADME, cell-free; conditions: 0.5 h
In short: (§3)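 CF-1 mice, wild type and P-gp knockout, were treated with the compound. Plasma and CSF were collected 30 minutes after treatment. The value is the CSF concentration divided by the unbound plasma concentration (CSF/U plasma ratio), reported separately for each genotype.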

[16] = Ratio of drug uptake in CSF to fraction unbound in plasma in P-gp knock out CF-1 mouse after 30 mins; assay type: ADME, cell-free; conditions: 0.5 h; in short: as §3
[17] = molecular target: T2, Muscarinic acetylcholine receptor M1 (Rattus norvegicus) (UniProt P08482); assay: Positive allosteric modulation at rat muscarinic M1 receptor
T2 sequence (whole entry): T1 sequence (whole entry) with A5V, T254S, P309S, R320K, A337G, I413V

Voltage-gated inwardly rectifying potassium channel KCNH2, sequence (Q12809 whole entry): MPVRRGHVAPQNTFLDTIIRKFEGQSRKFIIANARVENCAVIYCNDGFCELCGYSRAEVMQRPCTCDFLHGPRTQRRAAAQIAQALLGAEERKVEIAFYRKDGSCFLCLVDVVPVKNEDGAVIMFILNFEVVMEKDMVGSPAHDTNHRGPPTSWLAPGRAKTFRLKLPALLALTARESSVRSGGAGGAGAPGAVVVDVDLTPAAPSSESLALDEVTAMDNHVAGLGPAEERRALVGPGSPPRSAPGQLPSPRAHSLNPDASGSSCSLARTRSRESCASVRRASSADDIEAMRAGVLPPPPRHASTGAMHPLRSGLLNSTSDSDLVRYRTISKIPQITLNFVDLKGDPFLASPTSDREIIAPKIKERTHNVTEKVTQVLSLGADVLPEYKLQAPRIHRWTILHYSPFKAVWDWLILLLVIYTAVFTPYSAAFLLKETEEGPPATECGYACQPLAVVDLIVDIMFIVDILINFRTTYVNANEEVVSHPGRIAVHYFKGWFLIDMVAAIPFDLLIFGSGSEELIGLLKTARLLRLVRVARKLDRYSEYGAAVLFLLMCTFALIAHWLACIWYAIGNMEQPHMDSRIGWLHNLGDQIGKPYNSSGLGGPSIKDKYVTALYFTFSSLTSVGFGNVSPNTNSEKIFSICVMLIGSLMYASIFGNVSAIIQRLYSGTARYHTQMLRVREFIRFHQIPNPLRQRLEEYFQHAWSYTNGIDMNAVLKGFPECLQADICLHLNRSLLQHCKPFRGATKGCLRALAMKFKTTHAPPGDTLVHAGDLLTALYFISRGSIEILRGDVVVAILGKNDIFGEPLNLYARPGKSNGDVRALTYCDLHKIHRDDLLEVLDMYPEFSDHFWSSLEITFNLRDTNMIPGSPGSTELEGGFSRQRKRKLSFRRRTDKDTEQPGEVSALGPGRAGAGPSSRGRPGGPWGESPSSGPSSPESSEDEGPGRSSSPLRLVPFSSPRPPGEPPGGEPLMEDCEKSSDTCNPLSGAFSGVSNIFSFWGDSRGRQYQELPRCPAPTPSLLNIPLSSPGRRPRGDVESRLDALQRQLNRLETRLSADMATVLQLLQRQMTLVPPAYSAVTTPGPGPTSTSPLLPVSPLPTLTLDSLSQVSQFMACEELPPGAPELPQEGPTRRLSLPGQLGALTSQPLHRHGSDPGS

| SMILES | IP [1] | further results |
| --- | --- | --- |
| O=C(O)c1cc(CN2CCC(c3ccccc3)CC2)c2ccccn2c1=O | 1.3 µM |  |
| O=C(O)c1cc(CN2CCc3cc(Br)ccc3C2)c2ccccn2c1=O | 0.63 µM |  |
| O=C(O)c1cc(CN2CCc3ccncc3C2)c2ccccn2c1=O | 1.7 µM |  |
| O=C(O)c1cc(CN2CCc3cnccc3C2)c2ccccn2c1=O | 0.9 µM |  |
| O=C(O)c1cc(CN2CCC(c3cc[nH]n3)CC2)c2ccccn2c1=O | 1.5 µM |  |
| O=C(O)c1cc(CN2CCc3ccccc3C2c2ccncc2)c2ccccn2c1=O (stereo not drawn) | 0.053 µM | Ratio [2]: 0.37; concentration (Plasma [3]): 9780 nM; concentration (Brain): 1340 nM; concentration [4]: 230 nM; Activity [5]: Active; Kp [6]: 0.14; fraction unbound [7]: 0.04; fraction unbound [8]: 0.06 |
| CSc1ccc2c(c1)CCN(Cc1cc(C(=O)O)c(=O)n3ccccc13)C2 | > 10 µM |  |
| O=C(O)c1cc(CN2CCc3ccc(Cl)cc3C2)c2ccccn2c1=O | 0.63 µM |  |
| O=C(O)c1cc(CN2CCC(n3cccn3)CC2)c2ccccn2c1=O | 0.78 µM |  |
| O=C(O)c1cc(CN2CCC(c3cnccn3)CC2)c2ccccn2c1=O | 11 µM |  |
| O=C(O)c1cc(CN2CCC(c3cccc(Cl)c3)CC2)c2ccccn2c1=O | 0.91 µM |  |
| O=C(O)c1cc(CN2CCC(n3ccnn3)CC2)c2ccccn2c1=O | 1.7 µM |  |
| O=C(O)c1cc(CN2CCc3c(Cl)cccc3C2)c2ccccn2c1=O | 0.85 µM |  |
| O=C(O)c1cc(CN2CCC(c3cccnc3F)CC2)c2ccccn2c1=O | 0.84 µM |  |
| CCOC(=O)C1CN(Cc2cc(C(=O)O)c(=O)n3ccccc23)Cc2ccccc21 (stereo not drawn) | 3.6 µM |  |
| O=C(O)c1cc(CN2CCC(c3ccc(F)nc3)CC2)c2ccccn2c1=O | 2.1 µM |  |
| COC(=O)C1c2ccccc2CCN1Cc1cc(C(=O)O)c(=O)n2ccccc12 (stereo not drawn) | 1.7 µM |  |
| O=C(O)c1cc(CN2CCC(n3cnc4ccccc43)CC2)c2ccccn2c1=O | 0.55 µM | logD [9]: 0.92; fraction unbound [7]: 0.21; fraction unbound [8]: 0.24 |
| O=C(O)c1cc(CN2CCc3ccccc3C2c2cccs2)c2ccccn2c1=O (stereo not drawn) | 0.6 µM |  |
| N#Cc1ccc(N2CCN(Cc3cc(C(=O)O)c(=O)n4ccccc34)CC2)cc1 | 0.52 µM | Ratio [2]: 0.42 |
| COc1ccc(C2CCN(Cc3cc(C(=O)O)c(=O)n4ccccc34)CC2)cc1 | 4.3 µM |  |
| O=C(O)c1cc(CN2CCc3ncncc3C2)c2ccccn2c1=O | 1.8 µM |  |
| O=C(O)c1cc(CN2CCC(c3ccncn3)CC2)c2ccccn2c1=O | 4.3 µM |  |
| O=C(O)c1cc(CN2CCC(c3cccc(F)c3)CC2)c2ccccn2c1=O | 1.5 µM |  |
| O=C(O)c1cc(CN2CCC(c3ccc(C(F)(F)F)cc3)CC2)c2ccccn2c1=O | 0.46 µM |  |
| O=C(O)c1cc(CN2CCc3cc(-c4ccccc4)ccc3C2)c2ccccn2c1=O | 0.56 µM |  |
| O=C(O)c1cc(CN2CCC(c3ccc(Br)cc3)CC2)c2ccccn2c1=O | 1.2 µM |  |

| SMILES | IP [1] | further results |
| --- | --- | --- |
| O=C(O)c1cc(CN2CCc3ccccc3C2C2CCCCC2)c2ccccn2c1=O (stereo not drawn) | > 100 µM |  |
| O=C(O)c1cc(CN2CCc3ncccc3C2)c2ccccn2c1=O | 0.83 µM |  |
| O=C(O)c1cc(CN2CCC(c3nc4ccccc4[nH]3)CC2)c2ccccn2c1=O | 0.12 µM | concentration (Plasma [3]): 132 nM; fraction unbound [7]: 0.18; fraction unbound [8]: 0.23 |
| O=C(O)c1cc(CN2CCC(c3ccncc3)CC2)c2ccccn2c1=O | 0.95 µM |  |
| O=C(O)c1cc(CN2CCc3cc(-c4ccncc4)ccc3C2)c2ccccn2c1=O | 0.39 µM |  |
| O=C(O)c1cc(CN2CCC(n3ccnc3)CC2)c2ccccn2c1=O | 1.9 µM |  |
| O=C(O)c1cc(CN2CCC(c3ccc(F)cc3)CC2)c2ccccn2c1=O | 1.7 µM |  |
| O=C(O)c1cc(CN2CCc3cc(Cl)ccc3C2)c2ccccn2c1=O | 0.33 µM | Activity [10]: Active; Ratio [2]: 0.63; concentration (Plasma [3]): 4240 nM; concentration (Brain): 3690 nM; concentration (Plasma [11]): 16000 nM; concentration [4]: 86 nM; logD [9]: 2.37; Kp [6]: 0.86; fraction unbound [7]: 0.02; Activity (Mus musculus [12]): inactive; fraction unbound [8]: 0.04; Activity (Mus musculus [13]): inactive; Activity (Mus musculus [14]): inactive |
| O=C(O)c1cc(CN2CCc3cc(F)ccc3C2)c2ccccn2c1=O | 0.78 µM |  |
| O=C(O)c1cc(CN2CCC(c3ncccn3)CC2)c2ccccn2c1=O | 13 µM |  |
| CCOC(=O)C1c2ccccc2CCN1Cc1cc(C(=O)O)c(=O)n2ccccc12 (stereo not drawn) | 0.34 µM |  |
| O=C(O)c1cc(CN2CCC(c3cccc(F)n3)CC2)c2ccccn2c1=O | 2.2 µM |  |
| CCOC(=O)C1Cc2ccccc2CN1Cc1cc(C(=O)O)c(=O)n2ccccc12 (stereo not drawn) | > 100 µM |  |
| N#Cc1ccc(C2CCN(Cc3cc(C(=O)O)c(=O)n4ccccc34)CC2)cc1 | 1.3 µM |  |
| O=C(O)c1cc(CN2CCc3ccccc3C2c2ccccc2)c2ccccn2c1=O (stereo not drawn) | 0.56 µM |  |
| N#Cc1ccc2c(c1)CCN(Cc1cc(C(=O)O)c(=O)n3ccccc13)C2 | 0.61 µM |  |
| O=C(O)c1cn(Cc2ccc3ccccc3c2)c2ccccc2c1=O | 0.08 µM |  |
| O=C(O)c1cc(CN2CCC(c3ccc(Cl)cc3)CC2)c2ccccn2c1=O | 0.77 µM |  |
| Cc1ccc(C2CCN(Cc3cc(C(=O)O)c(=O)n4ccccc34)CC2)cc1 | 1.7 µM | Activity [10]: Active; Ratio [2]: 0.7; concentration (Plasma [3]): 915 nM; concentration (Brain): 5780 nM; concentration (Plasma [11]): 31000 nM; concentration [4]: 28 nM; logD [9]: 2.97; Kp [6]: 6; Ratio [15]: 0.37; Ratio [16]: 0.42; fraction unbound [7]: 0.09; Activity (Mus musculus [12]): inactive; fraction unbound [8]: 0.11; Activity (Mus musculus [13]): inactive; Activity (Mus musculus [14]): inactive; IP [17]: 760 nM |
| Cc1ccc2c(c1)CCN(Cc1cc(C(=O)O)c(=O)n3ccccc13)C2 | 1.1 µM |  |
| O=C(O)c1cc(CN2CCC(c3ccccc3F)CC2)c2ccccn2c1=O | 1.7 µM |  |
| O=C(O)c1cc(CN2CCc3ccccc3C2c2ccccc2F)c2ccccn2c1=O (stereo not drawn) | 0.15 µM |  |
| O=C(O)c1cc(CN2CCC(c3cncnc3)CC2)c2ccccn2c1=O | 7 µM |  |
| Cn1c(C2CCN(Cc3cc(C(=O)O)c(=O)n4ccccc34)CC2)nc2ccccc21 | 30 µM |  |
| COc1ccc2c(c1)CCN(Cc1cc(C(=O)O)c(=O)n3ccccc13)C2 | 1.4 µM |  |
| O=C(O)c1cc(CN2CCc3ccccc3C2)c2ccccn2c1=O | 1.7 µM |  |
| O=C(O)c1cc(CN2CCC(n3nnc4ccccc43)CC2)c2ccccn2c1=O | 6 µM |  |

— ChEMBL document CHEMBL1681740, “Quinolizidinone carboxylic acid selective M1 allosteric modulators: SAR in the piperidine series” (Bioorg Med Chem Lett, 2011)
